Results published in ChEMBL document CHEMBL1153278, “Discovery of novel non-peptidic beta-alanine piperazine amide derivatives and their optimization to achiral, easily accessible, potent and selective somatostatin sst1 receptor antagonists” (Bioorg Med Chem Lett, 2009).

Key:
[1] = target: Somatostatin receptor type 1 (Rattus norvegicus, UniProt P28646); experiment: Binding affinity to rat sst1 receptor
How it was run: (§1)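 Receptor binding run on rat sst1 and sst2 and on human sst1–sst5; affinities given as pKd, mean ± SEM of 3–6 experiments.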

[2] = target: Somatostatin receptor type 2 (Rattus norvegicus, UniProt P30680); experiment: Binding affinity to rat sst2 receptor; how it was run: as §1
Rattus norvegicus = species on record: Rattus norvegicus; experiment: Selectivity for rat sst1 receptor over rat sst2 receptor
[3] = target: Somatostatin receptor type 1 (Rattus norvegicus) (UniProt P28646); experiment: Antagonist activity at rat sst1 receptor assessed as inhibition of forskolin-stimulated cAMP accumulation by luciferase assay; format: functional
Cytochrome P450 2D6 = Cytochrome P450 2D6 (Homo sapiens, UniProt P10635); experiment: Inhibition of human CYP2D6 by microplate-based direct fluorometric assay; format: ADME
[4] = Oral bioavailability in mouse at 30 umol/kg; format: ADME, organism-based; conditions: in vivo
How it was run: (§2)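 Mice dosed by the intravenous and the oral route; drug levels followed in both plasma and brain; apparent terminal half-life taken from plasma; oral bioavailability estimated.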

D(4) dopamine receptor = target: T1, D(4) dopamine receptor (Homo sapiens, UniProt P21917); experiment: Binding affinity to dopamine D4 receptor
T1 sequence (P21917 whole entry): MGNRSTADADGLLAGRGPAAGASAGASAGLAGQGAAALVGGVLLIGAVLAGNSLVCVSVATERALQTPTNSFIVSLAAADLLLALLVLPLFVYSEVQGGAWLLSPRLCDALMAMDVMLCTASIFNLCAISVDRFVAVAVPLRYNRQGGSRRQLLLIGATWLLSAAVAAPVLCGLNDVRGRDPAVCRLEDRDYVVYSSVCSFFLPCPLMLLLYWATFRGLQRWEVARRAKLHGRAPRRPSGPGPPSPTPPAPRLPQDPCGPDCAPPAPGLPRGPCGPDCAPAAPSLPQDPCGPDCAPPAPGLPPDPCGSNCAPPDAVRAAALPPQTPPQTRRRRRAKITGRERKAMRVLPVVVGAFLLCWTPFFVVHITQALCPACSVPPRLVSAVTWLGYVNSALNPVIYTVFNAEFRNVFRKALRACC

[5] = Tmax in mouse at 10 umol/kg, iv and 30 umol/kg, po; format: ADME, organism-based; conditions: in vivo; how it was run: as §2
Cytochrome P450 3A4 = Cytochrome P450 3A4 (Homo sapiens, UniProt P08684); experiment: Inhibition of human CYP3A4 by microplate-based direct fluorometric assay; format: ADME
[6] = target: Somatostatin receptor type 2 (Homo sapiens, UniProt P30874); experiment: Binding affinity to human sst2 receptor; how it was run: as §1
D(2) dopamine receptor = D(2) dopamine receptor (Homo sapiens, UniProt P14416); experiment: Binding affinity to dopamine D2 receptor
[7] = target: T2, Somatostatin receptor type 1 (Homo sapiens, UniProt P30872); experiment: Antagonist activity at human sst1 receptor assessed as inhibition of forskolin-stimulated cAMP accumulation by luciferase assay; format: functional
[8] = Ratio of drug level in brain to plasma in mouse at 10 umol/kg, iv and 30 umol/kg, po; format: ADME, organism-based
How it was run: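 Pharmacokinetic study in mice given a single intravenous dose or an oral dose. Drug concentrations were measured in plasma and brain over time after each route. The brain/plasma concentration ratio was derived for each route.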

V79 = experiment: Genotoxicity in Chinese hamster V79 cells by micronucleus test; format: toxicity, cell-based, Cricetulus griseus
[9] = target: T2, Somatostatin receptor type 1; experiment: Binding affinity to human sst1 receptor; how it was run: as §1
Cytochrome P450 2C19 = Cytochrome P450 2C19 (Homo sapiens, UniProt P33261); experiment: Inhibition of human CYP2C19 by microplate-based direct fluorometric assay; format: ADME
[10] = target: Somatostatin receptor type 3 (Homo sapiens, UniProt P32745); experiment: Binding affinity to human sst3 receptor; how it was run: as §1
[11] = Binding affinity to adrenergic alpha1 receptor
[12] = Apparent terminal half life in mouse plasma at 10 umol/kg, iv and 30 umol/kg, po; format: ADME, organism-based; conditions: read-out: beta t1/2 (converted); how it was run: as §2
[13] = target: Somatostatin receptor type 4 (Homo sapiens, UniProt P31391); experiment: Binding affinity to human sst4 receptor; how it was run: as §1
Cytochrome P450 1A2 = target: T3, Cytochrome P450 1A2 (Homo sapiens, UniProt P05177); experiment: Inhibition of human CYP1A2 by microplate-based direct fluorometric assay; format: ADME
T3 sequence (P05177 whole entry): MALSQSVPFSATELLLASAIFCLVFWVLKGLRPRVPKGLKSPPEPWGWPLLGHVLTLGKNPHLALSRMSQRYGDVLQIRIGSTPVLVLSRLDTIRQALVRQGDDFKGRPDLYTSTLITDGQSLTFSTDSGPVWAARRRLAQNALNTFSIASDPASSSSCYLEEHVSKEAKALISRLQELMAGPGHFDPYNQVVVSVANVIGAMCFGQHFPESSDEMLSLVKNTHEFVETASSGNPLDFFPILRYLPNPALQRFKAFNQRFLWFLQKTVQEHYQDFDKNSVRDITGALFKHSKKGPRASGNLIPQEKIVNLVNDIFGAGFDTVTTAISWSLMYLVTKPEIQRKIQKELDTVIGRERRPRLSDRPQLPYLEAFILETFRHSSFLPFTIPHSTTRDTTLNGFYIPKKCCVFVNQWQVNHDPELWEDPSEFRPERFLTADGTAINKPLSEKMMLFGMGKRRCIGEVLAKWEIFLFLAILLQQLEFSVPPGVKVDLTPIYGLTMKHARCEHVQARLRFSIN

[14] = target: Somatostatin receptor type 5 (Homo sapiens, UniProt P35346); experiment: Binding affinity to human sst5 receptor; how it was run: as §1
Sequence of Somatostatin receptor type 5 (P35346 whole entry): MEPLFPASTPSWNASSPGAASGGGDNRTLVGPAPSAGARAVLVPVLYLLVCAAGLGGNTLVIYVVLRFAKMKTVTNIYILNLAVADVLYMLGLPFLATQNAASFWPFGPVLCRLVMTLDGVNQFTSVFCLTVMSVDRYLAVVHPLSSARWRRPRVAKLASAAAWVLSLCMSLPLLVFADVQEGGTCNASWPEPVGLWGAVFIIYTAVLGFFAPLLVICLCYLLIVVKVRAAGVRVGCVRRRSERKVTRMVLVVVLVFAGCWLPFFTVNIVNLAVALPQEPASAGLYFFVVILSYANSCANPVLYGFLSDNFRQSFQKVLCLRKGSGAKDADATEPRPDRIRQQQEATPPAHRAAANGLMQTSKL

Sequence of Somatostatin receptor type 1 (Rattus norvegicus, UniProt P28646) (P28646 whole entry): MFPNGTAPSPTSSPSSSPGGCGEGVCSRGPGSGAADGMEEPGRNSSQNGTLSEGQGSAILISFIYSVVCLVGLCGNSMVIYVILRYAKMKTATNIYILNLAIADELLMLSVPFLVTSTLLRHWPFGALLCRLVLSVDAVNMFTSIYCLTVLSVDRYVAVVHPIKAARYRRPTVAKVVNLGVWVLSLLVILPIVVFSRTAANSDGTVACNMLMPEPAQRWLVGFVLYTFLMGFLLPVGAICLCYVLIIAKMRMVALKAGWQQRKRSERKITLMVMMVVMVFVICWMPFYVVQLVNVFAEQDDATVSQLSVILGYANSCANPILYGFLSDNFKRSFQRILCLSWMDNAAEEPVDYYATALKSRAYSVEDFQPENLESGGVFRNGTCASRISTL
Sequence of Somatostatin receptor type 3 (P32745 whole entry): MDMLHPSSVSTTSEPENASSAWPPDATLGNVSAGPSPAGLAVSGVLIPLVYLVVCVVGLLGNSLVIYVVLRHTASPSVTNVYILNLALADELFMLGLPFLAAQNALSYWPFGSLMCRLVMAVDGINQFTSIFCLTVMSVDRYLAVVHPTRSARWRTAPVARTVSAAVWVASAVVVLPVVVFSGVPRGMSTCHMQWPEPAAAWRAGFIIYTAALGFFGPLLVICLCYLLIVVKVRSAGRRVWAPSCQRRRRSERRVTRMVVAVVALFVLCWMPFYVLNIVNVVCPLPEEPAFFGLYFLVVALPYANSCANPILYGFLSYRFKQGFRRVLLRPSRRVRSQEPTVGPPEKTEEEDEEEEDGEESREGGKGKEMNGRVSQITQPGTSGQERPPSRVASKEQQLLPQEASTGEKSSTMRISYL
Sequence of Somatostatin receptor type 4 (P31391 whole entry): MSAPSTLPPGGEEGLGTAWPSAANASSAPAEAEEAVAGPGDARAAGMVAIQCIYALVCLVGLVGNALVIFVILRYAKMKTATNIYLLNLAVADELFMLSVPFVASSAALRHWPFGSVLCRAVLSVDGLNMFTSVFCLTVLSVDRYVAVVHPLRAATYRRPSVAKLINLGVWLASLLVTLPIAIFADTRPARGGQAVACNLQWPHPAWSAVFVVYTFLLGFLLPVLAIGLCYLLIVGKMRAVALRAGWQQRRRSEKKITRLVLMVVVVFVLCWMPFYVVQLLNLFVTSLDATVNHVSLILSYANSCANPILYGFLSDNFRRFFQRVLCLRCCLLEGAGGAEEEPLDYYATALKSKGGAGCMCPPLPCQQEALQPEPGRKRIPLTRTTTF
Sequence of Somatostatin receptor type 2 (Homo sapiens, UniProt P30874) (P30874 whole entry): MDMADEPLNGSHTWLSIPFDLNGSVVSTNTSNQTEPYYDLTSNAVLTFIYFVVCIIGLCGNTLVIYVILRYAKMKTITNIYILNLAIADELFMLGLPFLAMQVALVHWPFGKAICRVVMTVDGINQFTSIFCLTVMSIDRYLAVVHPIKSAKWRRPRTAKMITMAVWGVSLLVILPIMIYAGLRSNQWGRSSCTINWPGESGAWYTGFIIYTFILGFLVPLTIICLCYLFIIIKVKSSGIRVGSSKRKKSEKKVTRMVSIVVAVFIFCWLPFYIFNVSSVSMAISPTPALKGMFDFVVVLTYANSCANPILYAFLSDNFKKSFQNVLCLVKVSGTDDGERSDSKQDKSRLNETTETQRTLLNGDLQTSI
T2 sequence (P30872 whole entry): as the sequence (P28646 whole entry) above, with P8S, T11S, S16P, G20S, V25G, C26G, S32A, S45A, A385T, S389T counted along it
Sequence of Somatostatin receptor type 2 (Rattus norvegicus, UniProt P30680) (P30680 whole entry): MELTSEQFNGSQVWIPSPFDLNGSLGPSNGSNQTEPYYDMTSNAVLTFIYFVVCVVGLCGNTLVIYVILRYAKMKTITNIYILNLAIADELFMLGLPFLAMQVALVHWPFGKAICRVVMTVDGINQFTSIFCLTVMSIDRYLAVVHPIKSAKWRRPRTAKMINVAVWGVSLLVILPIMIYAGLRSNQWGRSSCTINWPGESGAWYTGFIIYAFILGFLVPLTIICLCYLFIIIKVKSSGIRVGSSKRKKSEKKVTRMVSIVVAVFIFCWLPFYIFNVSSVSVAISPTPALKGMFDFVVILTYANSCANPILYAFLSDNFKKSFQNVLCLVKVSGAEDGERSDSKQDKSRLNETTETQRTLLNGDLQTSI
Sequence of Somatostatin receptor type 1 (Rattus norvegicus) (P28646 whole entry): as the sequence (P28646 whole entry) above
Sequence of D(2) dopamine receptor (P14416 whole entry): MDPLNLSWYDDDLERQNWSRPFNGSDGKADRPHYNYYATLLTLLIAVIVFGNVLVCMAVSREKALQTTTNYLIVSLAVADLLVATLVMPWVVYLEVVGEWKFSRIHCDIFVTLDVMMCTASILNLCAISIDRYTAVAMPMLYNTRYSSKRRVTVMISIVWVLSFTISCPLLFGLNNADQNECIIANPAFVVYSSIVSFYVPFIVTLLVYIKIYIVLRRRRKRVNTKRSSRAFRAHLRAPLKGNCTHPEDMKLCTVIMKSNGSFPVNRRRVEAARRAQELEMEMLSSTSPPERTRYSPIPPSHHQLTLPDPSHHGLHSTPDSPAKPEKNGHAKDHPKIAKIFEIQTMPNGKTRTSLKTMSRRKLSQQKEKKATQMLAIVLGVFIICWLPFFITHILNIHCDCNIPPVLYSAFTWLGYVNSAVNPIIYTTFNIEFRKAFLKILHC
Sequence of Cytochrome P450 3A4 (P08684 whole entry): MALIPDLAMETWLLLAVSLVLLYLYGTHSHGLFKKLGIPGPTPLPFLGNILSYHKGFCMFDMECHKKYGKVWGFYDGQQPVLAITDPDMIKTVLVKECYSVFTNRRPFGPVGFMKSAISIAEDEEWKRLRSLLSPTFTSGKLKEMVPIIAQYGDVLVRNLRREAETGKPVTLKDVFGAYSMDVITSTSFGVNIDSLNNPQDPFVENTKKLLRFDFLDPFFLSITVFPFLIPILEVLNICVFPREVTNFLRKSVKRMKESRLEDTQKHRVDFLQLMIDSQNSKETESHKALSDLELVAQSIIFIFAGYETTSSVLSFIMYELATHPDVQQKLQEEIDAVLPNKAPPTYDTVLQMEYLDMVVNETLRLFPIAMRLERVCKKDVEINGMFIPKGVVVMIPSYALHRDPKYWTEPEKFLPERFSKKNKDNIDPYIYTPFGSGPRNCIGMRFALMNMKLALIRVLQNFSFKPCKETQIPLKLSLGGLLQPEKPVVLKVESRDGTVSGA
Sequence of Cytochrome P450 2D6 (P10635 whole entry): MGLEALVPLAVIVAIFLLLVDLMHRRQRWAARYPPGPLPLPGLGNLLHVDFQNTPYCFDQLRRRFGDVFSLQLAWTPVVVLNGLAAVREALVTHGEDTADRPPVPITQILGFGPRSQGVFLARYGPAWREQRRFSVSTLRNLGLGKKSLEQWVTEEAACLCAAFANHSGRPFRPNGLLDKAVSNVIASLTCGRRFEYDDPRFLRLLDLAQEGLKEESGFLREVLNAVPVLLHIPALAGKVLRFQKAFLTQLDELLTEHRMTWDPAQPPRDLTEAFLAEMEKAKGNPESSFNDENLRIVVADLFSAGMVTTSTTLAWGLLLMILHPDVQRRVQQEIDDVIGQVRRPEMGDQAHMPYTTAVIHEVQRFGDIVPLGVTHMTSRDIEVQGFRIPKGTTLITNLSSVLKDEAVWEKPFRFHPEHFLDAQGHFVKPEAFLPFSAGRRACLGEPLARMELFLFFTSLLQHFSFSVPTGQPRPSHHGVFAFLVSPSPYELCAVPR
Sequence of Cytochrome P450 2C19 (P33261 whole entry): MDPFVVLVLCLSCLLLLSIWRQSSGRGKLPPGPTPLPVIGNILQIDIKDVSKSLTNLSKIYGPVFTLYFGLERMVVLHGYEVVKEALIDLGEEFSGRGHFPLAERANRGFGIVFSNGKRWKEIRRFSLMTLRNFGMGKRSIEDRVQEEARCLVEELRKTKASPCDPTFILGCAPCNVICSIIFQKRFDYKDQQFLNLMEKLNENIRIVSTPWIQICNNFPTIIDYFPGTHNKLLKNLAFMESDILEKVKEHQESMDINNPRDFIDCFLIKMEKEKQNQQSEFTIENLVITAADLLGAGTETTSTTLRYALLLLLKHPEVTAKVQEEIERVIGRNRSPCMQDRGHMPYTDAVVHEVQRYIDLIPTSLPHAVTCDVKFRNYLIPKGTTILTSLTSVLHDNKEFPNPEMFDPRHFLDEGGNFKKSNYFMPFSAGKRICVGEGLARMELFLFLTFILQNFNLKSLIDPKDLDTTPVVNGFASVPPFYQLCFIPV

Row | SMILES | Kd [1] | Kd [2] | other results
1 | CN(CCC(=O)N1CCN(c2ccc(=O)n(C)n2)CC1)CCC1c2ccccc2-c2ccccc21 | 6.61 nM |  | 
2 | CN(CCC(=O)N1CCN(c2cccc(Cl)c2)CC1)CCC1c2ccccc2-c2ccccc21 | 17.8 nM |  | 
3 | CN(CCC(=O)N1CCN(c2ccc(F)cc2F)CC1)CCC1c2ccccc2-c2ccccc21 | 3.31 nM |  | 
4 | CCN(CCC(=O)N1CCN(c2ccc([N+](=O)[O-])cc2)CC1)CCC1c2ccccc2-c2ccccc21 | 0.955 nM | 1820 nM | 
5 | O=C(CCN(CCC1c2ccccc2-c2ccccc21)CC1CC1)N1CCN(c2ccc([N+](=O)[O-])cc2)CC1 | 45.7 nM | 6920 nM | 
6 | CN(CCC(=O)N1CCN(c2ccc([N+](=O)[O-])cc2)CC1)CCn1c2ccccc2c2ccccc21 | 331 nM | 14500 nM | 
7 | C=CCN(CCC(=O)N1CCN(c2ccc([N+](=O)[O-])cc2)CC1)CCC1c2ccccc2-c2ccccc21 | 7.08 nM | 4070 nM | 
8 | CN(CCC(=O)N1CCN(c2ccncc2)CC1)CCC1c2ccccc2-c2ccccc21 | 21.4 nM |  | 
9 | CN(CCC(=O)N1CCN(c2ccc([N+](=O)[O-])cc2)CC1)CCc1cccc2ccccc12 | 77.6 nM | 8710 nM | 
10 | CN(CCC(=O)N1CCN(c2ccc(Cl)cc2)CC1)CCC1c2ccccc2-c2ccccc21 | 1.7 nM |  | 
11 | CC(C)N(CCC(=O)N1CCN(c2ccc([N+](=O)[O-])cc2)CC1)CCC1c2ccccc2-c2ccccc21 | 4.68 nM | 912 nM | 
12 | CN(CCC(=O)N1CCN(c2ccc(F)cc2)CC1)CCC1c2ccccc2-c2ccccc21 | 1.95 nM |  | 
13 | CN(CCC(=O)N1CCN(c2ccccc2C#N)CC1)CCC1c2ccccc2-c2ccccc21 | 4.57 nM |  | 
14 | CN(CCC(=O)N1CCN(c2ccc3nccn3n2)CC1)CCC1c2ccccc2-c2ccccc21 | 1.1 nM |  | 
15 | CN(CCC(=O)N1CCN(c2cccc(F)c2)CC1)CCC1c2ccccc2-c2ccccc21 | 3.63 nM |  | 
16 | CN(CCC(=O)N1CCN(c2cccc(C(F)(F)F)c2)CC1)CCC1c2ccccc2-c2ccccc21 | 61.7 nM |  | 
17 | CN(CCC(=O)N1CCN(c2ccc([N+](=O)[O-])cc2)CC1)CCC(c1ccccc1)c1ccccc1 | 13.8 nM | 8320 nM | 

Row | SMILES | Kd [1] | Kd [2] | other results
18 | CN(CCC(=O)N1CCN(c2ccc([N+](=O)[O-])cc2)CC1)CCc1ccc2ccccc2c1 | 275 nM | 16600 nM | 
19 | CN(CCC(=O)N1CCN(c2ccccc2Cl)CC1)CCC1c2ccccc2-c2ccccc21 | 24 nM |  | 
20 | CN(CCC(=O)N1CCN(c2ccc(C(F)(F)F)cc2)CC1)CCC1c2ccccc2-c2ccccc21 | 31.6 nM |  | 
21 | CN(CCC(=O)N1CCN(c2ccc([N+](=O)[O-])cc2)CC1)CCC1c2ccccc2-c2ccccc21 | 0.708 nM | 6920 nM | fold change (FC) (Rattus norvegicus): > 1000
22 | CN(CCC(=O)N1CCN(c2cccc(=O)n2C)CC1)CCC1c2ccccc2-c2ccccc21 | 2.14 nM |  | 
23 | CN(CCC(=O)N1CCN(c2ccc(F)c(F)c2)CC1)CCC1c2ccccc2-c2ccccc21.Cl | 0.575 nM | 19500 nM | pKb [3]: 8.55; IC50 (Cytochrome P450 2D6): 1300 nM; bioavailability [4]: 7%; Kd (D(4) dopamine receptor): 126 nM; Tmax [5]: 1 h; IC50 (Cytochrome P450 3A4): > 10000 nM; fold change (FC) (Rattus norvegicus): > 10000; Kd [6]: 12300 nM; Kd (D(2) dopamine receptor): 776 nM; pKb [7]: 8.46; Kp [8]: > 1; Activity (V79): Non-toxic; Kd [9]: 5.37 nM; IC50 (Cytochrome P450 2C19): > 10000 nM; Kd [10]: 2690 nM; pKd [11]: 6.53; half-life [12]: 6 h; Kd [13]: 2400 nM; IC50 (Cytochrome P450 1A2): > 10000 nM
24 | CN(CCC(=O)N1CCN(c2ccc(Cl)c(Cl)c2)CC1)CCC1c2ccccc2-c2ccccc21 | 1.91 nM |  | 
25 | CN(CCC(=O)N1CCN(c2ccc(F)c(F)c2)CC1)CCC1c2ccccc2Oc2ccccc21 | 0.776 nM | 6460 nM | pKb [3]: 7.93; IC50 (Cytochrome P450 2D6): < 1000 nM; bioavailability [4]: 19%; Kd (D(4) dopamine receptor): 490 nM; Tmax [5]: 1 h; IC50 (Cytochrome P450 3A4): > 10000 nM; fold change (FC) (Rattus norvegicus): > 10000; Kd [6]: 6920 nM; Kd (D(2) dopamine receptor): 490 nM; pKb [7]: 8.13; Kp [8]: > 1; Activity (V79): Non-toxic; Kd [9]: 1.62 nM; Kd [14]: 14500 nM; IC50 (Cytochrome P450 2C19): > 10000 nM; Kd [10]: 2820 nM; pKd [11]: 6.55; half-life [12]: 11 h; Kd [13]: 3390 nM; IC50 (Cytochrome P450 1A2): > 10000 nM
26 | CN(CCC(=O)N1CCN(c2ccc3nonc3c2)CC1)CCC1c2ccccc2-c2ccccc21 | 0.741 nM | 4170 nM | fold change (FC) (Rattus norvegicus): > 10000; Kd [6]: 4170 nM; Kd [9]: 2.63 nM; Kd [10]: 1200 nM; Kd [13]: 1150 nM
27 | CN(CCC(=O)N1CCN(c2ccc([N+](=O)[O-])cc2)CC1)CCC1c2ccccc2Cc2ccccc21 | 29.5 nM | 18600 nM | 
28 | CN(CCC(=O)N1CCN(c2ccc([N+](=O)[O-])cc2)CC1)CCC1c2ccccc2Oc2ccccc21 | 0.891 nM | 6760 nM | fold change (FC) (Rattus norvegicus): > 1000
29 | CN(CCC(=O)N1CCN(c2ccc3nonc3c2)CC1)CCC1c2ccccc2Oc2ccccc21 | 0.324 nM | 8130 nM | fold change (FC) (Rattus norvegicus): > 10000; Kd [9]: 2.14 nM; Kd [10]: 1620 nM; Kd [13]: 1450 nM
30 | CN(CCC(=O)N1CCN(c2ccc([N+](=O)[O-])cc2)CC1)CCC1c2ccccc2C=Cc2ccccc21 | 11.5 nM | 5130 nM | 
31 | Cc1cccc(C)c1N1CCN(C(=O)CCN(C)CCC2c3ccccc3-c3ccccc32)CC1 | > 1000 nM |  | 
32 | CN(CCC(=O)N1CCN(c2ccc([N+](=O)[O-])cc2)CC1)CCC1c2ccccc2CCc2ccccc21 | 18.2 nM | 3470 nM | fold change (FC) (Rattus norvegicus): > 100
33 | CN(CCC(=O)N1CCN(c2ccc3c(c2)OCO3)CC1)CCC1c2ccccc2-c2ccccc21 | 4.57 nM |  | 
34 | CN(CCC(=O)N1CCN(c2ccc([N+](=O)[O-])cc2)CC1)CCC1c2ccccc2Sc2ccccc21 | 12.6 nM | 6030 nM | 
